PubChem BioAssay AID504383 (The Scripps Research Institute Molecular Screening Center, 2011)
The whole screen tested about 2,500 compounds, of which about 1,200 (48%) were called active.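 The calls were made as follows: active = mean activation above the low control average plus 3 SD, as set in the primary screen (cut at about 12% in these data); inactive = the rest.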 The set was probably picked from earlier hits. Some of the results follow.

molecular target: Troponin I, cardiac muscle (Homo sapiens) + Troponin T, cardiac muscle (Homo sapiens) + Troponin C, slow skeletal and cardiac muscles (Homo sapiens) (UniProt P19429+P45379+P63316); experiment: calcium sensitizers of cardiac thin filaments – biochemical, IANBD-TnC fluorescence, triplicate, confirmation (AID 504383); settings: IANBD-labeled cardiac RTF, Ca2+ sensitivity fluorescence; at 7.2 µM; hits give high values; scaled from EC20 to saturating calcium; tested at EC20 calcium, 0.472 mM;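 also: 0% = DMSO at 0.472 mM calcium and 100% = DMSO at 2.9 mM calcium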
Outline: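 material = labelled regulated thin filaments | probe or stimulus = Ca2+ 0.472 mM, EC20 level | dosing = single nominal compound dose of 7.2 µM | schedule = 15 min at 25 °C | signal = fluorescence intensity of labelled filaments | evaluation = fluorescence gain scaled between EC20 and EC100 calcium controls | benchmarks = low control EC20 calcium, high control EC100 calcium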

Row | SMILES | activation
1 | C#Cc1ccc([C@@H]2C=C(C(=O)OCC=C)O[C@H](OCCCCO)C2)cc1 | 9.72% (inactive)
2 | O=C(Nc1ccc(F)cc1F)c1ccc(COc2c(F)c(F)cc(F)c2F)o1 | 4.6% (inactive)
3 | CCC1(C)COC(c2ccc(OC)c(OC)c2)OC1 (stereo not given) | 1.48% (inactive)
4 | Cc1sc(NC(=O)CSc2nnc(C(C)C)n2C)c(C#N)c1C | 80.6% (active)
5 | C/C(=N\Nc1ccc([N+](=O)[O-])cc1[N+](=O)[O-])c1cccnc1 | 17% (active)
6 | Cc1cc([N+](=O)[O-])ccc1-c1ccc(/C=N/NC(=O)c2ccc(Br)o2)o1 | 7.92% (inactive)
7 | O=C1S/C(=C/c2ccc(N3CCOCC3)o2)C(=O)N1Cc1c(F)cccc1Cl | 17.9% (active)
8 | O=C(c1ccccc1)N1CCCCC1 | 8.78% (inactive)
9 | CSc1c(CC(=O)NCCO)n(C)c2ccccc12 | 23.2% (active)
10 | NC(=O)[C@@H]1CCCNc2c(I)cc([N+](=O)[O-])cc2C(=O)N[C@@H](CCC(=O)O)C(=O)N[C@@H](CO)C(=O)N1 | 6.37% (inactive)
11 | CCN(CC)c1ccc(/C=C2\SC(N)=NC2=O)cc1 | 108% (active)
12 | CCN1C(=O)[C@@H]2[C@@H](c3ccc(-c4cccc(Cl)c4)cc3)N3CCC[C@@]3(C(=O)OC)[C@@H]2C1=O | 14% (active)
13 | COC(=O)c1[nH]c2ccc(C)cc2c1NC(=O)C(C)N1CCN(C2CCCCC2)CC1 (stereo not given) | 10.5% (inactive)
14 | COc1ccc(/C=N/NC(=O)c2cc(OC)c(OC)c(OC)c2)cc1CN1CCc2cc(OC)c(OC)cc2C1C (stereo not given) | 28.3% (active)
15 | C=CCn1c(=O)c(C(=O)NCCNCC)c(O)c2ccccc21 | 12.4% (active)
16 | Cc1cccc(C)c1OCC(C)N (stereo not given) | 15.2% (active)
17 | CN1/C(=C\C=C2\N=C(c3ccc(F)cc3)OC2=O)C(C)(C)c2ccccc21 | 13.9% (active)
18 | Cc1ccc(CNC(=O)c2cc(-c3ccccc3)nn2Cc2cc(C)no2)cc1 | 8.67% (inactive)
19 | Cc1ccc(C(=O)N(C)CC(=O)Nc2cccc(F)c2)cc1S(=O)(=O)N1CCCCC1 | 6.56% (inactive)
20 | COc1ccc(NC(=O)CSc2nncc3ccccc23)cc1 | 1.45% (inactive)
21 | COc1ccc(C2c3ccc(O)cc3Oc3ncn(CCCO)c(=N)c32)cc1OC (stereo not given) | 6.69% (inactive)
22 | Cc1cccc(NC(=O)c2ccc(C(=O)c3ccccc3)cc2)n1 | 9.46% (inactive)
23 | CN(C)c1ccc(NC2=C([N+](=O)[O-])CS(=O)(=O)C2)cc1 | 12.2% (active)
24 | O=C(O)c1ncc(-c2ccccc2)cn1 | 128% (active)
25 | O=C(COc1ccc(Cl)cc1[N+](=O)[O-])N1CCCCCC1 | 5.74% (inactive)
